Measured values from ChEMBL document CHEMBL3244116, “New antiarrhythmic agents. 2. Amide alkyl alpha-amino xylidides” (J Med Chem, 1979).

Tested on: Mus musculus
Test: Toxicity in Swiss albino mouse assessed as convulsion at 100 mg/kg, sc measured up to 20 mins
Assay type: organism-based
Parameters: dose 100 mg/kg, route subcutaneous
Settings: in vivo
Outline: (§1)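 Mice were given test agents subcutaneously, 100 mg/kg in preliminary runs, and were then challenged with chloroform to induce ventricular fibrillation (a modification of Lawson's method). Protection is expressed as the percent of challenged animals that survived the challenge. In the same animals, ataxia, convulsions, loss of righting reflex and death were scored as the percent of treated animals.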

Row | SMILES | Activity
1 | Cc1cccc(C)c1NC(=O)C(C)N (stereo not drawn) [TOCAINIDE] | 0%
2 | CCCCOc1cc(C)c(N(C)C(=O)CN)c(C)c1.O=C(O)C(=O)O | 0%
3 | Cc1cccc(C)c1NC(=O)CN [GLYCINEXYLIDIDE] | 0%
4 | CCCOc1cc(C)c(N(C)C(=O)CN)c(C)c1.O=C(O)C(=O)O | 0%
5 | CCC(N)C(=O)N(CC)c1c(C)cccc1C.Cl (stereo not drawn) | 100%
6 | CCN(CC)CC(=O)Nc1c(C)cccc1C [LIDOCAINE] | 100%
7 | CCCOc1cc(C)c(N(CC)C(=O)CN)c(C)c1.O=C(O)C(=O)O | 0%

Tested on: Canis familiaris
Test: Toxicity in left anterior descending coronary artery ligated myocardial infarction dog model assessed as dose required to cause convulsion at infusion rate at 0.66 mg/kg/min
Assay type: organism-based, Canis lupus familiaris
Settings: in vivo
Outline: (§2)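 Test agents were infused intravenously into dogs with coronary artery ligation-induced myocardial infarction and ventricular arrhythmias. In some runs, infusion stopped at clearing or at convulsion. In others, it continued until clearing. Ectopic beats, CNS signs (convulsions, opisthotonus, clonic spasms), respiratory arrest and mean arterial blood pressure were recorded, and doses are given in mmol/kg. Values are means±SD of 5–14 experiments or the mean of 8.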

Row | SMILES | Activity
8 | CCCOc1cc(C)c(N(CC)C(=O)CN)c(C)c1.O=C(O)C(=O)O | 0.13 mmol/kg

Tested on: Mus musculus
Test: Toxicity in Swiss albino mouse assessed as ataxia at 100 mg/kg, sc measured up to 20 mins
Assay type: organism-based
Parameters: dose 100 mg/kg, route subcutaneous
Settings: in vivo
Outline: as §1

Row | SMILES | Activity
9 | Cc1cccc(C)c1NC(=O)C(C)N (stereo not drawn) [TOCAINIDE] | 10%
10 | CCCCOc1cc(C)c(N(C)C(=O)CN)c(C)c1.O=C(O)C(=O)O | 0%
11 | Cc1cccc(C)c1NC(=O)CN [GLYCINEXYLIDIDE] | 0%
12 | CCCOc1cc(C)c(N(C)C(=O)CN)c(C)c1.O=C(O)C(=O)O | 20%
13 | CCC(N)C(=O)N(CC)c1c(C)cccc1C.Cl (stereo not drawn) | 100%
14 | CCN(CC)CC(=O)Nc1c(C)cccc1C [LIDOCAINE] | 100%
15 | CCCOc1cc(C)c(N(CC)C(=O)CN)c(C)c1.O=C(O)C(=O)O | 0%

Tested on: Canis familiaris
Test: Antiarrhythmic activity in iv dosed left anterior descending coronary artery ligated myocardial infarction dog model assessed as dose required to reduction in ventricular ectopic beats to <= 5% at infusion rate 0.5 mg/kg/min
Assay type: functional, Canis lupus familiaris, Heart
Settings: not given
Outline: as §2

Row | SMILES | Activity
16 | Cc1cccc(C)c1NC(=O)C(C)N (stereo not drawn) [TOCAINIDE] | 0.32 mmol/kg
17 | CCN(CC)CC(=O)Nc1c(C)cccc1C [LIDOCAINE] | 0.21 mmol/kg
18 | CCCOc1cc(C)c(N(CC)C(=O)CN)c(C)c1.O=C(O)C(=O)O | 0.09 mmol/kg

Tested on: Canis familiaris
Test: Antiarrhythmic activity in left anterior descending coronary artery ligated myocardial infarction dog model assessed as clearing value as reduction in ventricular ectopic beats to <= 5% for 5 mins at infusion rate 0.5 mg/kg/min, iv treated until arrhythmia cleared
Assay type: functional, Canis lupus familiaris, Heart
Parameters: scale not given: the % may be the effect or the level left
Settings: not given
Outline: as §2

Row | SMILES | Activity
19 | Cc1cccc(C)c1NC(=O)C(C)N (stereo not drawn) [TOCAINIDE] | 2%
20 | CCN(CC)CC(=O)Nc1c(C)cccc1C [LIDOCAINE] | 4%
21 | CCCOc1cc(C)c(N(CC)C(=O)CN)c(C)c1.O=C(O)C(=O)O | 1%

Tested on: not listed separately
Test: Toxicity in Swiss albino mouse assessed as death at 100 mg/kg, sc measured up to 20 mins
Assay type: organism-based
Parameters: dose 100 mg/kg, route subcutaneous
Settings: in vivo, read-out: Activity
Outline: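 Mice given 100 mg/kg subcutaneously in preliminary screening, then later challenged with chloroform to induce ventricular fibrillation. CNS signs were recorded in the same animals. Value is the percent of treated animals that died.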

Row | SMILES | mortality at 20 min
22 | Cc1cccc(C)c1NC(=O)C(C)N (stereo not drawn) [TOCAINIDE] | 0%
23 | CCCCOc1cc(C)c(N(C)C(=O)CN)c(C)c1.O=C(O)C(=O)O | 0%
24 | Cc1cccc(C)c1NC(=O)CN [GLYCINEXYLIDIDE] | 0%
25 | CCCOc1cc(C)c(N(C)C(=O)CN)c(C)c1.O=C(O)C(=O)O | 0%
26 | CCC(N)C(=O)N(CC)c1c(C)cccc1C.Cl (stereo not drawn) | 30%
27 | CCN(CC)CC(=O)Nc1c(C)cccc1C [LIDOCAINE] | 0%
28 | CCCOc1cc(C)c(N(CC)C(=O)CN)c(C)c1.O=C(O)C(=O)O | 0%

Tested on: Canis familiaris
Test: Antiarrhythmic activity in left anterior descending coronary artery ligated myocardial infarction dog model assessed as mean arterial blood pressure at infusion rate 0.5 mg/kg/min, iv
Assay type: functional, Canis lupus familiaris
Settings: not given
Outline: as §2

Row | SMILES | Activity
29 | Cc1cccc(C)c1NC(=O)C(C)N (stereo not drawn) [TOCAINIDE] | 108 mmHg
30 | CCN(CC)CC(=O)Nc1c(C)cccc1C [LIDOCAINE] | 101 mmHg
31 | CCCOc1cc(C)c(N(CC)C(=O)CN)c(C)c1.O=C(O)C(=O)O | 90 mmHg

Tested on: Canis familiaris
Test: Antiarrhythmic activity in left anterior descending coronary artery ligated myocardial infarction dog model assessed as clearing value as reduction in ventricular ectopic beat rate per min at infusion rate 0.5 mg/kg/min, iv treated until arrhythmia cleared
Assay type: functional, Canis lupus familiaris, Heart
Settings: not given
Outline: as §2

Row | SMILES | Activity
32 | Cc1cccc(C)c1NC(=O)C(C)N (stereo not drawn) [TOCAINIDE] | 148 bpm
33 | CCN(CC)CC(=O)Nc1c(C)cccc1C [LIDOCAINE] | 133 bpm
34 | CCCOc1cc(C)c(N(CC)C(=O)CN)c(C)c1.O=C(O)C(=O)O | 168 bpm

Tested on: Canis familiaris
Test: Toxicity in left anterior descending coronary artery ligated myocardial infarction dog model assessed as dose required to cause convulsion at infusion rate at 0.5 mg/kg/min
Assay type: organism-based, Canis lupus familiaris
Settings: in vivo
Outline: as §2

Row | SMILES | Activity
35 | Cc1cccc(C)c1NC(=O)C(C)N (stereo not drawn) [TOCAINIDE] | 0.3 mmol/kg
36 | CCN(CC)CC(=O)Nc1c(C)cccc1C [LIDOCAINE] | 0.27 mmol/kg

Tested on: Mus musculus
Test: Antiarrhythmic activity in Swiss albino mouse assessed as protection against chloroform-induced fibrillation at 100 mg/kg, sc treated 20 mins before chloroform challenge
Assay type: functional, Heart
Settings: route subcutaneous
Outline: as §1

Row | SMILES | Activity
37 | Cc1cccc(C)c1NC(=O)C(C)N (stereo not drawn) [TOCAINIDE] | 20%
38 | CCCCOc1cc(C)c(N(C)C(=O)CN)c(C)c1.O=C(O)C(=O)O | 100%
39 | Cc1cccc(C)c1NC(=O)CN [GLYCINEXYLIDIDE] | 10%
40 | CCCOc1cc(C)c(N(C)C(=O)CN)c(C)c1.O=C(O)C(=O)O | 70%
41 | CCC(N)C(=O)N(CC)c1c(C)cccc1C.Cl (stereo not drawn) | 100%
42 | CCN(CC)CC(=O)Nc1c(C)cccc1C [LIDOCAINE] | 100%
43 | CCCOc1cc(C)c(N(CC)C(=O)CN)c(C)c1.O=C(O)C(=O)O | 100%

Tested on: Canis familiaris
Test: Toxicity in iv dosed left anterior descending coronary artery ligated myocardial infarction dog model assessed as dose required to cause convulsion after infusion off
Assay type: organism-based, Canis lupus familiaris
Settings: in vivo
Outline: as §2

Row | SMILES | Activity
44 | CCCOc1cc(C)c(N(CC)C(=O)CN)c(C)c1.O=C(O)C(=O)O | 0.16 mmol/kg

Tested on: Mus musculus
Test: Ratio of lidocaine ED50 to compound ED50 for antiarrhythmic activity sc dosed Swiss albino mouse assessed as protection against chloroform-induced ventricular fibrillation
Assay type: functional, Heart
Settings: not given
Outline: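 Each ED50 against chloroform-induced ventricular fibrillation in subcutaneously dosed mice came from at least three doses. Potency was calculated relative to lidocaine on a molar basis.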

Row | SMILES | Ratio ED50
45 | Cc1cccc(C)c1NC(=O)C(C)N (stereo not drawn) [TOCAINIDE] | 0.2
46 | CCCCOc1cc(C)c(N(C)C(=O)CN)c(C)c1.O=C(O)C(=O)O | 1
47 | Cc1cccc(C)c1NC(=O)CN [GLYCINEXYLIDIDE] | 0.3
48 | CCCOc1cc(C)c(N(C)C(=O)CN)c(C)c1.O=C(O)C(=O)O | 0.8
49 | CCN(CC)CC(=O)Nc1c(C)cccc1C [LIDOCAINE] | 1
50 | CCCOc1cc(C)c(N(CC)C(=O)CN)c(C)c1.O=C(O)C(=O)O | 1.6

Tested on: Mus musculus
Test: Antiarrhythmic activity in sc dosed Swiss albino mouse assessed as protection against chloroform-induced ventricular fibrillation
Assay type: functional
Settings: Heart
Outline: as §1

Row | SMILES | ED50
51 | Cc1cccc(C)c1NC(=O)C(C)N (stereo not drawn) [TOCAINIDE] | 1300 µmol/kg
52 | CCCCOc1cc(C)c(N(C)C(=O)CN)c(C)c1.O=C(O)C(=O)O | 270 µmol/kg
53 | Cc1cccc(C)c1NC(=O)CN [GLYCINEXYLIDIDE] | 900 µmol/kg
54 | CCCOc1cc(C)c(N(C)C(=O)CN)c(C)c1.O=C(O)C(=O)O | 340 µmol/kg
55 | CCN(CC)CC(=O)Nc1c(C)cccc1C [LIDOCAINE] | 260 µmol/kg
56 | CCCOc1cc(C)c(N(CC)C(=O)CN)c(C)c1.O=C(O)C(=O)O | 160 µmol/kg

Tested on: Mus musculus
Test: Toxicity in Swiss albino mouse assessed as loss of righting reflex at 100 mg/kg, sc measured up to 20 mins
Assay type: organism-based
Parameters: dose 100 mg/kg, route subcutaneous
Settings: in vivo
Outline: as §1

Row | SMILES | Activity
57 | Cc1cccc(C)c1NC(=O)C(C)N (stereo not drawn) [TOCAINIDE] | 0%
58 | CCCCOc1cc(C)c(N(C)C(=O)CN)c(C)c1.O=C(O)C(=O)O | 0%
59 | Cc1cccc(C)c1NC(=O)CN [GLYCINEXYLIDIDE] | 0%
60 | CCCOc1cc(C)c(N(C)C(=O)CN)c(C)c1.O=C(O)C(=O)O | 0%
61 | CCC(N)C(=O)N(CC)c1c(C)cccc1C.Cl (stereo not drawn) | 0%
62 | CCN(CC)CC(=O)Nc1c(C)cccc1C [LIDOCAINE] | 100%
63 | CCCOc1cc(C)c(N(CC)C(=O)CN)c(C)c1.O=C(O)C(=O)O | 0%
